Published values pooled from the literature.
Target: Serine/threonine-protein kinase pim-3 (PIM3, Homo sapiens, UniProt Q86V86)

CC(=O)N1CCC(c2ccc(C(=O)NC3=NCCN3)cc2C(F)(F)F)CC1  remaining binding (cell-free assay, competition with immobilised ligand; 1 µM): 100%
Cc1ccc(C(=O)NCc2ccsc2)cc1C#Cc1cn(C(C)C)c2ncnc(N)c12  activity vs control (enzyme activity, inhibitor; 1 µM): 85%
Cc1sc(C(=O)NC2COC2)cc1-n1cc(NC(=O)Nc2c(F)cccc2Cl)cn1  remaining activity (enzyme activity, inhibitor; 10 µM): 129%
Nc1nc(Nc2ccccc2)sc1C(=O)c1c(F)cccc1F  remaining activity (enzyme activity, inhibitor; 10 µM): 69%
CNC(=O)c1cc(Oc2ccc(NC(=O)Nc3ccc(Cl)c(C(F)(F)F)c3)cc2)ccn1  inhibition (enzyme activity, inhibitor; 10 µM): -16%
CC1=C(C#N)C(c2ccc3c(c2)c(NC(=O)c2ccccc2C)nn3C)C(C#N)=C(C)N1  remaining binding (cell-free assay, competition with immobilised ligand; 1 µM): 100%
COc1cc(Nc2cnc(C#N)c(O[C@H](C)CN(C)C)n2)ncc1-c1cnn(C)c1  remaining activity (enzyme activity, inhibitor, radiometric; 10 µM): 17%
Cc1ccc(NC(=O)c2ccc(C)c(C(F)(F)F)c2)cc1C#Cc1nn(C2CCC(O)CC2)c2ncnc(N)c12 (stereo not drawn)  remaining signal (cell-free assay; 10 µM): 99%
COc1cc(Cl)c(C(=O)N[C@@H](CN[C@H]2CC[C@@H](N)CC2)Cc2ccc(C#N)cc2)cc1-c1ccc(CN[C@H](C)c2ccc(C)cc2)o1  remaining activity (enzyme activity, inhibitor; 1 µM): 84%
Cc1cnc(NC2CCOCC2)nc1-n1cnc(C(=O)NC(CN)c2cc(F)cc(Cl)c2)c1 (stereo not drawn)  remaining activity (enzyme activity, inhibitor, radiometric; 1 µM): 95%
Cc1ccc(Nc2nccc(N(C)c3ccc4c(C)n(C)nc4c3)n2)cc1S(N)(=O)=O  remaining activity (enzyme activity, inhibitor; 0.5 µM): 81.6%
CN(c1ncccc1CNc1nc(Nc2ccc3c(c2)CC(=O)N3)ncc1C(F)(F)F)S(C)(=O)=O  inhibition (enzyme activity, inhibitor; 1 µM): 21.2%
O=C(N1CCS(=O)(=O)CC1)N1C[C@H](c2ccc(OC(F)(F)F)cc2)C[C@H](c2nc(C3CC3)no2)C1  remaining binding (cell-free assay, competition with immobilised ligand; 1 µM): 100%
O=C1Nc2ccc(Cl)cc2C1=Cc1cc(Cl)c(O)c(Cl)c1  remaining signal (cell-free assay; 0.5 µM): 14.5%
O=C(O)[C@@H]1[C@@H](Cn2nnc3ccccc3c2=O)CC[C@H]1C(=O)c1ccc(OCCC2CCOCC2)cc1  remaining binding (cell-free assay, competition with immobilised ligand; 1 µM): 84%
Oc1cccc(-c2nc(N3CCOCC3)c3oc4ncccc4c3n2)c1  remaining activity (enzyme activity, inhibitor; 10 µM): 41%
CS(=O)(=O)NCC[C@H](NC(=O)c1cncc2c1cnn2-c1ccc(F)cc1)c1ccnc(S(C)(=O)=O)c1  remaining binding (cell-free assay, competition with immobilised ligand; 1 µM): 100%
CS(=O)(=O)Nc1cccc(-c2csc(NC(=O)CSc3nc4nccnc4c(=O)n3CCc3ccccc3)n2)c1  inhibition (enzyme activity, inhibitor; 10 µM): 1%
